According to article PMC3051377 (British Journal of Pharmacology, 2011):
Read-outs that look alike come from different tables or passages of the source.

Legend:
[1] = system: Gs/olf G-proteins; assay: Kinetics of 500 nM [3H]GDP binding to Gs/olf G-proteins; set-up: species or system Chinese hamster; settings: Control
[2] = system: G-proteins in GDP-less membranes of CHO-M2 cells; assay: Equilibrium [3H]GDP binding to GDP-less membranes; set-up: species or system Chinese hamster
In short: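 GDP-less membranes from CHO-M2 cells were made by treatment with 1 M ammonium sulphate for 3 h at 4°C, then renatured 1 h in 20% glycerol. Incubation was 5 h at 30°C in 100 mM NaCl, 20 mM Na-HEPES, 10 mM MgCl₂ (pH 7.4) with 1 mM DTT. Assays were homologous competition at 1 or 5 µM [³H]GDP, plus saturation. Non-specific binding was taken with 50 µM GDP. Three experiments, quadruplicate; Hill-equation fits.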

[3] = target: T1, M2 receptor-G-protein complex (Homo sapiens, UniProt P08172); format: binding; settings: for reduction of agonist affinity by GDP (factor of cooperativity β): Eqn 8, GDP-less membranes, 1 nM [3H]NMS
T1 sequence (P08172 1-466): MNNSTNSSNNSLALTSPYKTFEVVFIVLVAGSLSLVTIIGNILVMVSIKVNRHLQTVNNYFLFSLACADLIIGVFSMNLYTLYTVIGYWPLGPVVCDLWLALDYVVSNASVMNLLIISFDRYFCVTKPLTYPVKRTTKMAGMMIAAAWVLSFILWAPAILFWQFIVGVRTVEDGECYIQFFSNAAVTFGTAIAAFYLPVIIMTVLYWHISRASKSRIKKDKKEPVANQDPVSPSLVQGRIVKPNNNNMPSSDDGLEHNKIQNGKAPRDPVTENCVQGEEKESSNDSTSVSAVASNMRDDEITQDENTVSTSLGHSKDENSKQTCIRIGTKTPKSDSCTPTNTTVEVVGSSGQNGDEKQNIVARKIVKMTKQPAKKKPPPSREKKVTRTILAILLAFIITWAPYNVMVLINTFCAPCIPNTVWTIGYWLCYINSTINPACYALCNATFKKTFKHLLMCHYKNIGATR

[4] = target: T1, M2 receptor-G-protein complex; format: binding; settings: for factor of cooperativity α between binding of [3H]GDP and agonist (pα): 10 µM [3H]GDP, GDP-less membranes, n=3
[5] = system: Gi/o G-proteins; assay: Kinetics of 500 nM [3H]GDP binding to Gi/o G-proteins; set-up: species or system Chinese hamster
[6] = system: G-proteins in GDP-less membranes of CHO-M2 cells; assay: Kinetics of [3H]GDP binding to GDP-less membranes; set-up: species or system Chinese hamster; settings: 500 nM [3H]GDP, no ligand
In short: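 GDP-less CHO-M2 membranes, 30°C. Association of 500 nM [³H]GDP was measured after 20 min pre-incubation with buffer, 10 or 100 µM agonist, or 0.1 µM antagonist. For dissociation, membranes were prelabelled with 500 nM [³H]GDP for 180 min, then chased with 50 µM GDP alone or with ligand. Slow and fast rate constants came from biphasic fits.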

[7] = system: G-proteins in GDP-less membranes of CHO-M2 cells; assay: Kinetics of [35S]GTPγS binding to GDP-less membranes; set-up: species or system Chinese hamster
In short: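 GDP-less CHO-M2 membranes, 30°C. Association of 1 nM [³⁵S]GTPγS was measured after 20 min pre-incubation with buffer or 100 µM agonist, ±50 µM GDP. For dissociation, membranes were preloaded 90 min with 1 nM [³⁵S]GTPγS ±50 µM GDP, then chased with 1 µM GTPγS alone or with agonist. Filtration on glass-fibre filters, scintillation counting. Three experiments in quadruplicate; exponential association/dissociation fits.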

[8] = target: T2, human M2 muscarinic receptor (Homo sapiens, UniProt P08172); assay: Agonist-stimulated [35S]GTPγS binding to membranes from M2 CHO cells; format: biochemical; settings: for EMAX [fold over basal]: 500 pM [35S]GTPγS, 50 µM GDP; for nH: Hill coefficient, Eqn 2
T2 sequence (P08172 1-466): T1 sequence (P08172 1-466)

[9] = target: T3, Gs/olf G-proteins (Homo sapiens, UniProt P08172); assay: biochemical; format: biochemical, Chinese hamster
T3 sequence (P08172 1-466): T1 sequence (P08172 1-466)

[10] = target: T2, human M2 muscarinic receptor; assay: Competition of agonists with 1 nM [3H]NMS binding
[11] = target: T4, Gi/o G-proteins (Homo sapiens, UniProt P08172); assay: biochemical; format: biochemical, Chinese hamster
T4 sequence (P08172 1-466): T1 sequence (P08172 1-466)

[12] = target: T5, Gq/11 G-proteins (Homo sapiens, UniProt P08172); assay: [35S]GTPγS binding to Gq/11 G-proteins; format: biochemical, Chinese hamster
T5 sequence (P08172 1-466): T1 sequence (P08172 1-466)

[13] = target: T4, Gi/o G-proteins; assay: biochemical; format: binding, Chinese hamster; settings: for pα: cooperativity between agonist and [3H]GDP binding
[14] = target: T5, Gq/11 G-proteins; format: binding, Chinese hamster
[15] = target: T3, Gs/olf G-proteins; assay: biochemical; format: binding, Chinese hamster; settings: for pα: cooperativity between agonist and [3H]GDP binding
[16] = Control (crude membranes), fraction of receptors in low-affinity state

With `Nc1nc2c(ncn2[C@@H]2O[C@H](COP(=O)(O)OP(=O)(O)O)[C@@H](O)[C@H]2O)c(=O)[nH]1` [GDP, guanosine diphosphate] the Beq [1] was 0.81 ± 0.04 fmol·µg^−1 protein, the koff [1] was 0.00112 ± 0.00012 s⁻¹ and the IC50 ([2]; read-out: IC50, homologous competition, 1 µM [3H]GDP) was 4480 nM. For the same molecule, the IC50 ([2]; read-out: IC50, homologous competition, 5 µM [3H]GDP) was 8550 nM, the Kd ([2]; read-out: KD for [3H]GDP from homologous competition) was 3490 nM and the Kd ([2]; read-out: KD, saturation binding, 0.3 to 10 µM [3H]GDP) was 3470 ± 30 nM. The “factor of cooperativity α between [3H]NMS and GDP” value ([3]; GDP-less membranes) was 1, the “effect of GDP on [3H]NMS binding” value ([3]; absence of agonist) was “no effect” and the “equilibrium dissociation constant for [3H]GDP (pKA)” value ([4]; Eqn 7, all four agonists, mean ± SD, n=12) was 5.51 ± 0.05. It also gave a Beq1 ([5]; Control) of 2.1 ± 0.2 fmol·µg^−1 protein, a Beq2 ([5]; Control) of 1.1 ± 0.1 fmol·µg^−1 protein and a f2 ([5]; Control) of 37 ± 5%. The koff1 ([5]; Control) was 0.00583 ± 0.0005 s⁻¹, the koff2 ([5]; Control) was 0.000667 ± 6.7e-05 s⁻¹ and the “Beq, mono-exponential fit” value ([5]; control conditions (absence of carbachol), n=3) was 2.8 ± 0.3 fmol·µg·prot^−1. For the same molecule, the koff fast [6] was 0.00122 s⁻¹, the “sites with koff slow” value [6] was 40% and the “Beq of [35S]GTPγS” value ([7]; GDP-less membranes, 50 µM GDP) was 1.21 ± 0.12 fmol·µg^−1protein. For the same molecule, the “decrease of equilibrium binding of [35S]GTPγS” value ([7]; addition of 50 µM GDP) was 4.7 fold, the “effect on rate of dissociation of [35S]GTPγS” value ([7]; addition of 50 µM GDP) was “did not change” and the “slowing of rate of association of [35S]GTPγS” value ([7]; addition of 50 µM GDP) was 3.2 fold.
With `O=C1CCCN1CC#CCN1CCCC1` [Oxotremorine] the EC50 [8] was 1020 nM, the “maximal increase of [35S]GTPγS binding (Emax)” value [8] was 2.8 fold increase and the “EMAX [fold over basal]” value [8] was 2.78 ± 0.06 fold over basal. For the same molecule, the nH [8] was 0.92 ± 0.03, the EC50 [9] was 7410 nM and the EMAX ([9]; Gs/olf) was 1.53 ± 0.01 fold increase over basal binding. For the same molecule, the “reduction of agonist affinity by GDP (factor of cooperativity β)” value [3] was 60 fold, the “flow[%]” value [10, 16] was 66 ± 8% and the “flow[%]” value ([10]; GDP-less membranes) was 13 ± 4 %. For the same molecule, the “change of high-affinity KI in GDP-less membranes vs control” value ([10]; GDP-less vs control membranes) was “not changed”, the Ki ([10]; pKi high, Control (crude membranes)) was 11.7 nM and the Ki ([10]; pKi high, GDP-less membranes) was 11.2 nM. For the same molecule, the Ki ([10]; pKi, +1 µM GTPγS, monophasic) was 550 nM, the Ki ([10]; pKi, +50 µM GDP, monophasic) was 417 nM and the EC50 [11] was 933 nM. The EMAX ([11]; Gi/o) was 2.72 ± 0.05 fold increase over basal binding, the “stimulation of [35S]GTPγS binding” value ([12]; Gq/11, text) was “no stimulation” and the Kd [13] was 11.7 nM. The pα ([13]; Gi/o) was −2.1 ± 0.2, the “effect on [3H]GDP equilibrium binding” value ([14]; Gq/11, 10 µM [3H]GDP) was “no effect” and the “factor of cooperativity α between binding of [3H]GDP and agonist (pα)” value [4] was −1.8 ± 0.1. The Kd [15] was 10.7 nM and the pα ([15]; Gs/olf) was −0.78 ± 0.08.
For `C[N+](C)(C)Cc1ccco1` [Furmethide], the “maximal increase of [35S]GTPγS binding (Emax)” value [8] was 3.1 fold increase, the “EMAX [fold over basal]” value [8] was 3.12 ± 0.08 fold over basal and the nH [8] was 0.82 ± 0.05. The EC50 ([8]; read-out: half-effective concentrations (EC50), stimulation of [35S]GTPγS binding) was 7000 nM, the EMAX ([9]; Gs/olf) was 1.70 ± 0.02 fold increase over basal binding and the pEC50 ([9]; Gs/olf) was 4.76 ± 0.03. For the same molecule, the “reduction of agonist affinity by GDP (factor of cooperativity β)” value [3] was 250 fold, the pKi ([10]; +1 µM GTPγS, monophasic) was 4.76 ± 0.05 and the pKi ([10]; +50 µM GDP, monophasic) was 4.77 ± 0.05. The pKi high ([10]; Control (crude membranes)) was 7.12 ± 0.09, the pKi low ([10]; Control (crude membranes)) was 4.78 ± 0.08 and the “flow[%]” value [10, 16] was 50 ± 9%. The “flow[%]” value ([10]; GDP-less membranes) was 9.6 ± 3.8 %, the pKi high ([10]; GDP-less membranes) was 7.77 ± 0.08 and the pKi low ([10]; GDP-less membranes) was 4.87 ± 0.09. The EMAX ([11]; Gi/o) was 2.95 ± 0.09 fold increase over basal binding, the pEC50 ([11]; Gi/o) was 5.34 ± 0.10 and the EMAX ([12]; Gq/11) was 1.20 ± 0.01 fold increase over basal binding. The pEC50 ([12]; Gq/11) was 4.72 ± 0.06, the pα ([13]; Gi/o) was −2.4 ± 0.2 and the pKA ([13]; Gi/o, equilibrium dissociation constant of agonist, Eqn 7) was 7.13 ± 0.05. The pα ([14]; Gq/11, cooperativity between agonist and [3H]GDP binding) was −0.32 ± 0.05, the pKA ([14]; Gq/11, equilibrium dissociation constant of agonist, Eqn 7) was 7.17 ± 0.06 and the “factor of cooperativity α between binding of [3H]GDP and agonist (pα)” value [4] was −2.4 ± 0.3. For the same molecule, the pα ([15]; Gs/olf) was −1.0 ± 0.1 and the pKA ([15]; Gs/olf, equilibrium dissociation constant of agonist, Eqn 7) was 7.10 ± 0.05.
